Assay results published in ChEMBL document CHEMBL4627381, “Licochalcone A Selectively Resensitizes ABCG2-Overexpressing Multidrug-Resistant Cancer Cells to Chemotherapeutic Drugs” (J Nat Prod, 2020).
Active and inactive are the calls of the source. The calls are words filed in the database; no cut-off is given here.

How the values were obtained:
[1] = test system: S1; experiment: Induction of apoptosis in human S1 cells assessed as early apoptotic cells at 10 uM incubated for 48 hrs in presence of topotecan by annexin V/propidium iodide staining based flow cytometry (reference value: 2%); assay type: functional
Summary of the method: (§1)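 S1 cells were exposed for 48 h to DMSO, 10 μM compound, 5 μM topotecan, or 5 μM topotecan plus 10 μM compound. They were then stained with 1.25 μg/mL annexin V–FITC and 0.1 mg/mL PI for 15 min at room temperature. 10000 cells per sample were analysed by flow cytometry; three independent experiments.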

[2] = molecular target: T1, Broad substrate specificity ATP-binding cassette transporter ABCG2 (Homo sapiens, UniProt Q9UNQ0); experiment: Reversal of ABCG2 (unknown origin)-mediated multidrug resistance in human H460-MX20 cells assessed as fold change in mitoxantrone IC50 at 0.5 uM after 72 hrs by MTT assay relative to mitoxantrone IC50; assay type: cell-based
T1 sequence (Q9UNQ0 whole entry): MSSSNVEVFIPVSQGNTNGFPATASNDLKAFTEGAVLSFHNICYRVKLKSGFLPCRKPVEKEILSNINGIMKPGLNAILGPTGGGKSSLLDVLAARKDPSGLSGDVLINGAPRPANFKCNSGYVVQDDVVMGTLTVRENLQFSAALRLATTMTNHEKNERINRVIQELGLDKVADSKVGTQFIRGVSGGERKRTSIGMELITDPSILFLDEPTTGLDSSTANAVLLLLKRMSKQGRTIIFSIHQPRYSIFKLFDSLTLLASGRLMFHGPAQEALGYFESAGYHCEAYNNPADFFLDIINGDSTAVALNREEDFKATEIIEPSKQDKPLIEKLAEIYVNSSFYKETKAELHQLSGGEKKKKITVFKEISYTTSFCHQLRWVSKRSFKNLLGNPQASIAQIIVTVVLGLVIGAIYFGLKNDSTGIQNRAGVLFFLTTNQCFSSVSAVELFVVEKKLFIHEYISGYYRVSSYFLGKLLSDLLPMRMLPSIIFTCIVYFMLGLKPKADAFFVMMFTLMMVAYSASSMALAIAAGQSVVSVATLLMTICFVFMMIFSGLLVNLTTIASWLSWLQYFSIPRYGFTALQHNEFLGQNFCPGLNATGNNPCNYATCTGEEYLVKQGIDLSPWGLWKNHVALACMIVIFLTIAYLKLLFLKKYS
Summary of the method: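 Cells held drug-free 7 days, seeded at 5000 per well for 24 h, then exposed 72 h to mitoxantrone or topotecan dilutions with DMSO (≤0.5%), LCA 0.5–3.0 μM, or Ko143 1.0 μM. Viability was read by MTT. IC50 came from fitted dose-response curves of three independent experiments. Fold-reversal = IC50 without modulator divided by IC50 with modulator.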

[3] = test system: S1; experiment: Effect on topotecan-induced cytotoxicity against human S1 cells assessed as fold change in topotecan IC50 at 2 uM after 72 hrs by MTT assay relative to topotecan IC50; assay type: functional
Summary of the method: (§2)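 Parental S1 colon and H460 lung cancer cells were exposed for 72 h to a mitoxantrone or topotecan concentration series, with or without modulator at 0.5–3.0 μM, and read by MTT. Fold-reversal is IC50 without modulator divided by IC50 with modulator, taken from dose-response curves of three independent experiments.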

[4] = test system: NCI-H460; experiment: Cytotoxicity against human H460 cells after 72 hrs by MTT assay; assay type: functional, cell-based; conditions: NCI-H460, 72 h
Summary of the method: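 Cells seeded at 5000/well, allowed 24 h, then exposed to a concentration series for 72 h at 37 °C in DMSO vehicle (up to 0.5% v/v). HEK293 lines were read with CCK-8 and cancer lines with MTT. IC50 was taken from fitted dose-response curves over at least three independent experiments. Lines were kept drug-free for 7 days before assay.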

[5] = test system: S1-M1-80; experiment: Induction of apoptosis in human S1-M1-80 cells harboring ABCG2 (unknown origin) assessed as late apoptotic cells at 10 uM incubated for 48 hrs by annexin V/propidium iodide staining based flow cytometry (reference value: 2.9%); assay type: functional
[6] = species on record: Homo sapiens; experiment: Downregulation of ABCG2 expression in human NCI-H460/MX20 cells at 0.5 to 3 uM incubated for 72 hrs by Western blot analysis; assay type: functional, cell-based
Summary of the method: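 S1-M1–80 and H460-MX20 cells were treated with 0.5–3.0 μM or DMSO vehicle for 72 h, then run on SDS-PAGE and immunoblotted with BXP-21 (1:15000) for ABCG2. α-Tubulin (1:100000) served as loading control, with HRP goat anti-mouse secondary. Bands were quantified as mean ± SEM of three independent experiments.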

[7] = test system: S1; experiment: Induction of apoptosis in human S1 cells assessed as necrotic cells at 10 uM incubated for 48 hrs by annexin V/propidium iodide staining based flow cytometry (reference value: 0.2%); assay type: functional; summary of the method: as §1
[8] = test system: S1; experiment: Effect on topotecan-induced cytotoxicity against human S1 cells assessed as fold change in topotecan IC50 at 0.5 uM after 72 hrs by MTT assay relative to topotecan IC50; assay type: functional; summary of the method: as §2
[9] = molecular target: T1, Broad substrate specificity ATP-binding cassette transporter ABCG2; experiment: Reversal of human ABCG2-mediated multidrug resistance in HEK293/R482 cells assessed as fold-change in topotecan IC50 at 2 uM after 72 hrs by CCK8 relative to topotecan IC50; assay type: cell-based
Summary of the method: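 Cells were seeded at 5000/well for 24 h, then given colchicine, etoposide, mitoxantrone or topotecan ± non-toxic modulator (0.5–3.0 μM) for 72 h, with DMSO up to 0.5%. IC50 came from fitted curves (mean ± SD, three experiments). Fold-reversal = IC50 without modulator ÷ IC50 with modulator.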

[10] = test system: NCI-H460; experiment: Effect on topotecan-induced cytotoxicity against human H460 cells assessed as fold change in topotecan IC50 at 3 uM after 72 hrs by MTT assay relative to topotecan IC50; assay type: functional; summary of the method: as §2
[11] = test system: HEK293; experiment: Effect on Colchicine-induced cytotoxicity against HEK293 cells assessed as fold change in colchicine IC50 at 0.5 uM after 72 hrs by CCK8 assay relative to colchicine IC50; assay type: cell-based; conditions: human, hek293, 72 h
Summary of the method: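 Reversal assay in parental pcDNA-HEK293 and transfected HEK293 lines (ABCB1 for colchicine, ABCC1 for etoposide, ABCG2 for mitoxantrone/topotecan). Substrate drug series was given with or without nontoxic modulator (0.5, 1.0, 2.0 or 3.0 μM) for 72 h, with a CCK-8 read-out. Fold-reversal is substrate IC50 without modulator divided by IC50 with modulator. Three independent experiments.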

[12] = molecular target: ATP-dependent translocase ABCB1 (Homo sapiens, UniProt P08183); experiment: Modulation of human ABCB1 expressed in HEK293/MDR19 cells assessed as increase in intracellular calcein-AM accumulation at 20 uM incubated for 10 mins by FACScan flow cytometry; assay type: cell-based
Chain of ATP-dependent translocase ABCB1 (P08183 whole entry): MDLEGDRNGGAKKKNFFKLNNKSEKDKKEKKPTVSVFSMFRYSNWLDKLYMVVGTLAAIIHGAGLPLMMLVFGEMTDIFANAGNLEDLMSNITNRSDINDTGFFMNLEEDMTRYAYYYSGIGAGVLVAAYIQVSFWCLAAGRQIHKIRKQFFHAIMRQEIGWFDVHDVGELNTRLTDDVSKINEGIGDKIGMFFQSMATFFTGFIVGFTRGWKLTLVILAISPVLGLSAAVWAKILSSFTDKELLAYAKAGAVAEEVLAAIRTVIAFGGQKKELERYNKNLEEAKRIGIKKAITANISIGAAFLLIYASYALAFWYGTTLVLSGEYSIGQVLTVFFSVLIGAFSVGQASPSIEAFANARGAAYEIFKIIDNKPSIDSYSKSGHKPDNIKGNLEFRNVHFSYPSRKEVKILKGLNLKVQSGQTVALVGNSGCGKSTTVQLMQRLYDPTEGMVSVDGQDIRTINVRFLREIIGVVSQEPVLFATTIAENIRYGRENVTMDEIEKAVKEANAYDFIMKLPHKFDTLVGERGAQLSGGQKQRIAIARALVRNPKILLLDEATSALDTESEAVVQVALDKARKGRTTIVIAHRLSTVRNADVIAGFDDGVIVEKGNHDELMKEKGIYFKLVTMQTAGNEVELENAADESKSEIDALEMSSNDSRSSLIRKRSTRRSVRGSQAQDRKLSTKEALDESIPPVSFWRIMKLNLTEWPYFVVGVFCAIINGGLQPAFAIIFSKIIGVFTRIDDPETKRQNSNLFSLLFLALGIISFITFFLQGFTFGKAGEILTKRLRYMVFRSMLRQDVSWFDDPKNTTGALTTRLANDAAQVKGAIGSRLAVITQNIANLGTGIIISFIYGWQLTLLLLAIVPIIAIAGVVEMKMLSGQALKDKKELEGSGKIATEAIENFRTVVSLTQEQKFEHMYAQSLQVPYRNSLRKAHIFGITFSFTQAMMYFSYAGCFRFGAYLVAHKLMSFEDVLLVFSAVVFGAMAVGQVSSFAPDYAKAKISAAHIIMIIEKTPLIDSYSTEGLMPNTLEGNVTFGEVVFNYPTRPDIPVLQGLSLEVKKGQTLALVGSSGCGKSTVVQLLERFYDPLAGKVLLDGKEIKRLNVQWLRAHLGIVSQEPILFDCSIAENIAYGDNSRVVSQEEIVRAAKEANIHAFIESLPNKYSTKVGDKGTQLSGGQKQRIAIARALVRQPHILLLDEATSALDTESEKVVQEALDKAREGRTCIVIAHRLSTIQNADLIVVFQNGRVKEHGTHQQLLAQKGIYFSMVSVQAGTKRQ
Summary of the method: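 Cells held drug-free 7 days. 3 × 10^5 cells in IMDM with 5% FCS were loaded with calcein-AM for 10 min, with or without 20 μM LCA. Reference inhibitors were tariquidar 3 μM (ABCB1) and MK-571 25 μM (ABCC1). Calcein fluorescence (ex 485/em 535 nm) was read by flow cytometry; at least three independent experiments.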

[13] = test system: S1; experiment: Effect on mitoxantrone-induced cytotoxicity against human S1 cells assessed as fold change in mitoxantrone IC50 at 1 uM after 72 hrs by MTT assay relative to mitoxantrone IC50; assay type: functional; summary of the method: as §2
[14] = test system: S1-M1-80; experiment: Potentiation of topotecan-induced apoptosis in human S1-M1-80 cells harboring ABCG2 (unknown origin) assessed as necrotic cells at 10 uM incubated for 48 hrs by annexin V/propidium iodide staining based flow cytometry (reference value: 0.4%); assay type: functional

- fold change (FC) [9]: 4.6
- Activity [12]: Not Active
Compound: C=CC(C)(C)c1cc(/C=C/C(=O)c2ccc(O)cc2)c(OC)cc1O [LICOAGROCHACONE A]
- Activity [1]: 30.3%
- fold change (FC) [2]: 2.6
- fold change (FC) [3]: 0.9
- IC50 [4]: 10 to 50 µM
- Activity [5]: 2.9%
- Activity [6]: inactive
- Activity [7]: 0.2%
- fold change (FC) [8]: 0.9
- fold change (FC) [10]: 1.7
- fold change (FC) [11]: 1
- fold change (FC) [13]: 1.1
- Activity [14]: 0.8%
